The text below walks through data of ChEMBL document CHEMBL2390841, “1,1-Difluoroethyl-substituted triazolothienopyrimidines as inhibitors of a human urea transport protein (UT-B): new analogs and binding model” (Bioorg Med Chem Lett, 2013).

Data set [1] concerns Liver microsomes. In words: Metabolic stability in rat liver microsomes assessed as parent compound remaining after 30 mins. It counts as ADME, Microsome. To be noted: 0.5 h. Summed up:
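Compounds are incubated 30 min with rat liver microsomes plus NADPH, then organic-extracted and analysed by LCMS. Value is percent parent remaining.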
Background: Liver microsomes are vesicles of endoplasmic reticulum, rich in cytochrome P450 enzymes.

Data set [2] addresses T1, Urea transporter 1 (Mus musculus, UniProt Q8VHL0).
T1 sequence (Q8VHL0 whole entry): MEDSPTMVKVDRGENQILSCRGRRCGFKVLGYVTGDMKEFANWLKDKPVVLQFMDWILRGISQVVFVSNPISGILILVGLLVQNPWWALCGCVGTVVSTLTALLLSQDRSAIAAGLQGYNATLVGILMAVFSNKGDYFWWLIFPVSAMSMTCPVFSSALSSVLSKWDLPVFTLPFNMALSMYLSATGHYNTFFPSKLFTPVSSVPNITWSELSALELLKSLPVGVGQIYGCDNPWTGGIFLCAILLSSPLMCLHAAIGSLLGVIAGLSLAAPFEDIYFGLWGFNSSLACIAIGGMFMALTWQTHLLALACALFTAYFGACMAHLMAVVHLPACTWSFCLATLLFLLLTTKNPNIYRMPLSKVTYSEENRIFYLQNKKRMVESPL
In words: Inhibition of UT-B in mouse acetamide-loaded erythrocyte assessed as increase of hypotonic lysis. Summed up: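 Erythrocytes preloaded with acetamide are diluted into isosmolar PBS. Hypotonic lysis is read as near-infrared light absorbance; blocking UT-B-mediated acetamide efflux increases lysis. IC50 comes from a fit to a single-site saturation model.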

For the compound `CCc1ccc(S(=O)(=O)c2nnn3c2nc(NCc2cccs2)c2sccc23)cc1`, the Stability in data set [1] is given as under 5%.

Take `Cc1csc(CNc2nc3c(S(=O)(=O)c4ccc(C(C)(F)F)cc4)nnn3c3ccsc23)c1`: in data set [2], the 50% inhibitory concentration (IC50) was 38 nM. In addition, in data set [1], the Stability was determined as 22%.

In the case of `CC(F)(F)c1ccc(S(=O)(=O)c2nnn3c2nc(NCc2ccsc2)c2sccc23)cc1`, the concentration for half-maximal inhibition (IC50) in data set [2] was determined as 43 nM. Besides, the Stability in data set [1] is given as 47%.

Take `CC(F)(F)c1ccc(S(=O)(=O)c2nnn3c2nc(NCc2ccco2)c2sccc23)cc1`: the half-inhibitory concentration (IC50) in data set [2] was 353 nM. Also, in data set [1], the Stability amounted to 14%. Regarding `CC(F)(F)c1ccc(S(=O)(=O)c2nnn3c2nc(NCc2ccccc2)c2sccc23)cc1`, the IC50 in data set [2] is over 800 nM. In data set [1], the Stability is recorded as 79%. In the case of `CC(F)(F)c1ccc(S(=O)(=O)c2nnn3c2nc(NCC2CC2)c2sccc23)cc1`, the half-inhibitory concentration (IC50) in data set [2] was over 800 nM. In data set [1], the Stability was determined as 75%. As for `CC(F)(F)c1ccc(S(=O)(=O)c2nnn3c2nc(NCC2CCC2)c2sccc23)cc1`, the IC50 in data set [2] was over 800 nM. The Stability in data set [1] came to 24%.

The IC50 is the concentration needed to halve the response being measured.
